“Also recorded” adds a separate entry of the source.
Tests used:
[1] = Intrinsic clearance in human liver microsomes; format: in vitro ADME; settings: for CLint scaled: human, liver microsomes; for predicted clearance: predicted from CLINT in liver microsomes (rat and human), in words
[2] = Intrinsic clearance in rat liver microsomes; format: in vitro ADME
D1 = D1 (Homo sapiens, UniProt P21728); test: Dopamine receptor selectivity, radioligand binding at EuroFins: D1; settings: read-out: % inhibition at 10 µM D1 (%)
Method in brief: (§1)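 Contract radioligand binding screen against the indicated human dopamine receptor subtype. Each test compound was run in duplicate, and the read-out is percent inhibition of specific radioligand binding.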

D3 = D3 (Homo sapiens, UniProt P35462); test: Dopamine receptor selectivity, radioligand binding at EuroFins: D3; settings: read-out: % inhibition at 10 µM D3 (%)
Method in brief: as §1

D5 = D5 (Homo sapiens, UniProt P21918); test: Dopamine receptor selectivity, radioligand binding at EuroFins: D5; settings: read-out: % inhibition at 10 µM D5 (%)
Method in brief: as §1

[3] = system: other dopamine receptors (D1, D2L, D2S, D3, and D5); test: Selectivity against the other dopamine receptors; format: binding; settings: for selectivity against all of the dopamine receptors tested: in words
[4] = Metabolic soft-spot experiment in human liver microsomes; format: in vitro ADME
[5] = Metabolic soft-spot experiment in rat liver microsomes; format: in vitro ADME
[6] = target: T1, dopamine D4 receptor (D4R) (Homo sapiens, UniProt P21917); test: D4 radioligand binding assay using Spiperone at EuroFins; settings: run in duplicate
T1 sequence (P21917 1-419): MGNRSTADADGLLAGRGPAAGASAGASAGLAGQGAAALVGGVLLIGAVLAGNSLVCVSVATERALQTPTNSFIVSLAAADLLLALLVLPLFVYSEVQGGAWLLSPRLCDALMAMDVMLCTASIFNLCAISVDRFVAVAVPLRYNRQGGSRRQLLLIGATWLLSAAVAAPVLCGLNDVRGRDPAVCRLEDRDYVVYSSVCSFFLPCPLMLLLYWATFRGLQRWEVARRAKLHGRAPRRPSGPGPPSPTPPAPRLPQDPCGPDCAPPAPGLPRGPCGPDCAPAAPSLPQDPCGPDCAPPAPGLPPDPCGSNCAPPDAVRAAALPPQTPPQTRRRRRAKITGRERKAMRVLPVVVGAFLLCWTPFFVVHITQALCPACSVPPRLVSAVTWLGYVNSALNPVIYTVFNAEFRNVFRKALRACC

[7] = in the presence of NADPH, in words

D3, sequence (P35462 whole entry): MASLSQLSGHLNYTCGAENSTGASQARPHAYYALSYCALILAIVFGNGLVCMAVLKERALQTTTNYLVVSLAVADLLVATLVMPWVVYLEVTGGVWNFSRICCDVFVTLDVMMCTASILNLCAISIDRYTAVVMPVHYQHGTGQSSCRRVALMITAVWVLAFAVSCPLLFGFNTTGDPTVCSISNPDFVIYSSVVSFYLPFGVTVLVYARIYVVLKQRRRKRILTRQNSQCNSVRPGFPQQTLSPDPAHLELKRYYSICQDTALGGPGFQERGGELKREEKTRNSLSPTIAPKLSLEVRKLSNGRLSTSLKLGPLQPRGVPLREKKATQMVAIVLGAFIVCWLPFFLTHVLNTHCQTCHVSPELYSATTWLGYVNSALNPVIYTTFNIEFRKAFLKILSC
D1, sequence (P21728 whole entry): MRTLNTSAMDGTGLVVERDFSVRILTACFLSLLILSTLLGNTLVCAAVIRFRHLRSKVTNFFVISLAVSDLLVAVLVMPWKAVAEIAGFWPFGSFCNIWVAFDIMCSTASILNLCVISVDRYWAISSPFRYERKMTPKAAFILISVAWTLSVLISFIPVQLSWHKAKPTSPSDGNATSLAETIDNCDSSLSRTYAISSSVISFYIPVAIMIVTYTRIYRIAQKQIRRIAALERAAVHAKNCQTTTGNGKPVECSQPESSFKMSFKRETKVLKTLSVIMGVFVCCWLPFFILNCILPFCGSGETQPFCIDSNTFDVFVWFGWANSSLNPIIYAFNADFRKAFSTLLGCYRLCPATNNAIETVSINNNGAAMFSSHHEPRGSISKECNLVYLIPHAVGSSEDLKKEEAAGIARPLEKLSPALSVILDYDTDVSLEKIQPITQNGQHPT
D5, sequence (P21918 whole entry): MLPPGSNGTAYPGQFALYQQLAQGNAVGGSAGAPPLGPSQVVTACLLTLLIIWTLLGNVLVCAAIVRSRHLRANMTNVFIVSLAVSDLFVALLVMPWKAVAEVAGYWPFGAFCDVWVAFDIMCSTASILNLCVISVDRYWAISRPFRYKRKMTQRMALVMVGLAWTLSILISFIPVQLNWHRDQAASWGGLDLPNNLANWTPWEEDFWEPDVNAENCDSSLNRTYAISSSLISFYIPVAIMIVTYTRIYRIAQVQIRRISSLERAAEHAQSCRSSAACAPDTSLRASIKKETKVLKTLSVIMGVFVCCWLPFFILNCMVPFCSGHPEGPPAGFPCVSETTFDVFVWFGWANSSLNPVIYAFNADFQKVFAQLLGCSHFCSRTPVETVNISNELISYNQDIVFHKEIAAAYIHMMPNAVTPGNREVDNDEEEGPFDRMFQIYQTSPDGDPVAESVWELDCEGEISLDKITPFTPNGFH

With `Clc1ccc2c(CN3CCO[C@H](COc4ccccc4)C3)c[nH]c2c1` [Compound 4aa] the CLint scaled [1] was 46.7 mL/min/kg and the CLint scaled [2] was 614 mL/min/kg.

`Fc1ccc2c(CN3CCO[C@H](COc4ccccc4)C3)c[nH]c2c1` [Compound 4ee] showed a CLint scaled [1] of 71.1 mL/min/kg and a CLint scaled [2] of 1690 mL/min/kg.

`COc1ccc2c(CN3CCO[C@H](COc4ccccc4)C3)c[nH]c2c1` [Compound 4dd] showed a CLint scaled [1] of 31.6 mL/min/kg and a CLint scaled [2] of 184 mL/min/kg.

`COc1ccc(CN2CCO[C@H](COc3ccccc3)C2)cc1F` [Compound 4l] gave a CLint scaled [1] of 71.9 mL/min/kg and a CLint scaled [2] of 2130 mL/min/kg.

For `c1ccc(OC[C@@H]2CN(Cc3ncn4ccccc34)CCO2)cc1` [Compound 4u], the inhibition at 10 µM (D1) was < 50%, the inhibition at 10 µM (D3) was < 50% and the inhibition at 10 µM (D5) was < 50%.

With `COc1ccc(CN2CCO[C@H](COc3cccc(F)c3)C2)cc1Cl` [Compound 5m] the inhibition at 10 µM (D1) was < 50%, the inhibition at 10 µM (D3) was < 50% and the inhibition at 10 µM (D5) was < 50%. It also gave a CLint scaled [1] of 93 mL/min/kg and a CLint scaled [2] of 1500 mL/min/kg.

With `COc1cc(CN2CCO[C@H](COc3cccc(F)c3)C2)ccc1Cl` [Compound 5n] the inhibition at 10 µM (D1) was < 50%, the inhibition at 10 µM (D3) was < 50% and the inhibition at 10 µM (D5) was < 50%. For the same molecule, the CLint scaled [1] was 68.9 mL/min/kg and the CLint scaled [2] was 1770 mL/min/kg.

With `Cc1ccc(CN2CCO[C@H](COc3ccccc3)C2)cc1C` [Compound 4b] the inhibition at 10 µM (D1) was < 50%, the inhibition at 10 µM (D3) was < 50% and the inhibition at 10 µM (D5) was < 50%.

For `Clc1ccc(CN2CCO[C@H](CSc3ccccc3)C2)cc1` [Compound 5aa], the inhibition at 10 µM (D1) was < 50%, the inhibition at 10 µM (D3) was < 50% and the inhibition at 10 µM (D5) was < 50%. For the same molecule, the CLint scaled [1] was 122 mL/min/kg, the CLint scaled [2] was 3220 mL/min/kg and the “selectivity for D4 over the other dopamine receptors” value (shortened to “selectivity for D4”) [3] was > 1000 fold. For the same molecule, the “selectivity against all of the dopamine receptors tested” value (“selectivity against all” below) [3] was “completely selective”.

With `Cc1ccc(CN2CCO[C@H](CSc3ccccc3)C2)cc1C` [Compound 5bb] the inhibition at 10 µM (D1) was < 50%, the inhibition at 10 µM (D3) was < 50% and the inhibition at 10 µM (D5) was < 50%. For the same molecule, the CLint scaled [1] was 366 mL/min/kg, the CLint scaled [2] was 6440 mL/min/kg and the “selectivity for D4” value [3] was > 1000 fold. For the same molecule, the “selectivity against all” value [3] was “completely selective”.

With `Fc1ccc2c(CN3CCO[C@H](COc4cccc(Cl)n4)C3)c[nH]c2c1` [Compound 5y, (S)-2-(((6-chloropyridin-2-yl)oxy)methyl)-4-((6-fluoro-1H-indol-3-yl)methyl)morpholine] the inhibition at 10 µM (D1) was < 50%, the inhibition at 10 µM (D3) was < 50% and the inhibition at 10 µM (D5) was < 50%. For the same molecule, the CLint scaled [1] was 230 mL/min/kg, the CLint scaled [2] was 4200 mL/min/kg and the “selectivity for D4” value [3] was > 1000 fold. For the same molecule, the “selectivity against all” value [3] was “fully selective; also recorded: completely selective”, the “major metabolite in human microsomes” value ([4]; Compound A = N-dealkylation) was “Compound A” and the “extent of metabolism in human liver microsomes” value [4, 7] was “highly metabolized”. For the same molecule, the “major metabolite in rat microsomes” value ([5]; Compound B = N-dealkylation + oxidation) was “Compound B” and the “extent of metabolism in rat liver microsomes” value [5, 7] was “highly metabolized”.

`Fc1cc(CN2CCO[C@H](COc3ccccc3)C2)ccc1C(F)(F)F` [Compound 4j] showed a CLint scaled [1] of 50.5 mL/min/kg and a CLint scaled [2] of 247 mL/min/kg.

`c1ccc(OC[C@@H]2CN(Cc3ccc4[nH]ccc4c3)CCO2)cc1` [Compound 4z] gave a CLint scaled [1] of 135 mL/min/kg and a CLint scaled [2] of 3140 mL/min/kg.

With `Fc1cc(CN2CCO[C@H](COc3ccccc3)C2)ccc1Cl` [Compound 4g] the CLint scaled [1] was 65.3 mL/min/kg, the predicted clearance [1] was “moderate” and the CLint scaled [2] was 251 mL/min/kg.

Work on `Clc1ccc(CN2CCO[C@H](COc3ccccc3)C2)cc1` [Compound 4a] yielded a CLint scaled [1] of 147 mL/min/kg and a CLint scaled [2] of 4520 mL/min/kg.

With `COc1ccc(CN2CCO[C@H](COc3ccccc3)C2)cc1Cl` [Compound 4n] the inhibition at 10 µM (D1) was < 50%, the inhibition at 10 µM (D3) was < 50% and the inhibition at 10 µM (D5) was < 50%. It also gave a CLint scaled [1] of 78.7 mL/min/kg and a CLint scaled [2] of 1600 mL/min/kg.

In the case of `c1ccc(OC[C@@H]2CN(Cc3cn4ccccc4n3)CCO2)cc1` [Compound 4t], the CLint scaled [1] is reported as 17.3 mL/min/kg, the predicted clearance [1] is reported as “moderate” and the CLint scaled [2] is reported as 154 mL/min/kg.

Work on `Clc1ccc(CN2CCO[C@H](CCc3ccccc3)C2)cc1` [ML398] yielded an IC50 [6] of 130 nM and a Ki [6] of 36 nM.

Work on `Clc1ccc(CN2CCO[C@H](COc3cccc(Cl)n3)C2)cc1` [Compound 5z] yielded a CLint scaled [1] of 98.2 mL/min/kg and a CLint scaled [2] of 5310 mL/min/kg.

With `Cn1ncc2cc(CN3CCO[C@H](COc4ccccc4)C3)ccc21` [Compound 4y] the CLint scaled [1] was 60.5 mL/min/kg and the CLint scaled [2] was 433 mL/min/kg.

`COc1cc(CN2CCO[C@H](COc3ccccc3)C2)ccc1Cl` [Compound 4p] gave a CLint scaled [1] of 79.7 mL/min/kg and a CLint scaled [2] of 1500 mL/min/kg.

`Clc1ccc(CN2CCO[C@H](COc3ccccc3)C2)cc1Cl` [Compound 4i] showed a CLint scaled [1] of 50.5 mL/min/kg and a CLint scaled [2] of 621 mL/min/kg.

For `c1ccc(OC[C@@H]2CN(Cc3n[nH]c4ccccc34)CCO2)cc1` [Compound 4v], the inhibition at 10 µM (D1) was < 50%, the inhibition at 10 µM (D3) was < 50% and the inhibition at 10 µM (D5) was < 50%.

For `Fc1ccc2c(CN3CCO[C@H](COc4cccc(F)n4)C3)c[nH]c2c1` [Compound 5u], the inhibition at 10 µM (D1) was < 50%, the inhibition at 10 µM (D3) was < 50% and the inhibition at 10 µM (D5) was < 50%. For the same molecule, the CLint scaled [1] was 101 mL/min/kg, the CLint scaled [2] was 4010 mL/min/kg and the “selectivity against all” value [3] was “fully selective”.

— paper PMC5361409 (Bioorganic & medicinal chemistry letters, 2016)
